Consider 10 compounds from PMC6459016 (Journal of computer-aided molecular design, 2019).

pIC50: −log10 of the molar value. Where two headings read alike, the source gives them in different places.

Data set [1] deals with T1, recombinant human GALK1 (Homo sapiens, UniProt P51570). As to the kind of experiment: GALK1 inhibition assay. The data set is classed as biochemical. To be noted: for pIC50: luminescence GALK1-ATP-depletion assay, ATP 35 μM, galactose 100 μM; for MR (maximal % inhibition): maximal % inhibition at 57 μM compound. The gist of the method: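 Recombinant human GALK1 was run in 1536-well format against test compound at 6 doses (3 nM – 57 μM). Reactions were started with ATP (35 μM) and galactose (100 μM), both near their K_M under these conditions. Remaining ATP was read by Kinase-Glo luminescence. Normalized concentration-response data were fitted to a four-parameter logistic to give IC50 and efficacy (maximal response).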
T1 sequence (P51570 whole entry): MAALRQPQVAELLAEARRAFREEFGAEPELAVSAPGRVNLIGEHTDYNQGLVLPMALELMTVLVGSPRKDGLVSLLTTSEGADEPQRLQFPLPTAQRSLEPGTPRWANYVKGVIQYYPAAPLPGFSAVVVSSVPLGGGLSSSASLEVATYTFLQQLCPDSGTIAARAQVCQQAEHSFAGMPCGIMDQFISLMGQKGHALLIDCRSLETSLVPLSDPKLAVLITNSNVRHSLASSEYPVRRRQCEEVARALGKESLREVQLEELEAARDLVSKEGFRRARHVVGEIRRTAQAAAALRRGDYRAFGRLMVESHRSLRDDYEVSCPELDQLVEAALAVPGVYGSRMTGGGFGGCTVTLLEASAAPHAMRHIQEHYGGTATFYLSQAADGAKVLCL

Data set [2] can be described thus: Kinetic aqueous solubility. It counts as physicochemical. The note with it: kinetic aqueous solubility in PBS 7.4 buffer from a 10 mM DMSO stock.
The nature of data set [3]: Stirring double-sink PAMPA permeability. The data set is classed as in vitro ADME. To be noted: in-house at NCATS. The procedure, abridged: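 Effective permeability was measured by passive diffusion in a stirring double-sink PAMPA. Sample preparation, analysis and data processing were fully automated.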
On the technique in general: The PAMPA barrier holds no transporters, so it reflects passive diffusion.

A short description of data set [4]: Rat liver microsome stability. The data set is classed as in vitro ADME. To be noted: 37 °C, NADPH. In general terms: Microsomes from liver hold many membrane-bound enzymes, among them those of drug oxidation.
Data set [5] deals with T1, recombinant human GALK1. To be noted: cited from earlier work.

A word on the pIC50: it is the negative decadic logarithm of the IC50, by convention in mol/L. As for `Cc1ccc(-c2csc(NC(=O)c3ccccc3NS(=O)(=O)c3ccc(C)cc3)n2)cc1` [C6], at recombinant human GALK1 [1], the pIC50 was 4.85 and the “MR (maximal % inhibition)” value is on record as 81.0%. Moreover, the Solubility in data set [2] was under 1.0 Ug/ml. In data set [3], the Permeability stood at 35.6 ×10⁻⁶ cm/s. The “Microsomal T1/2” value in data set [4] is recorded as 2.6 m.

As to `COc1ccc(-c2csc(NC(=O)c3ccccc3NS(=O)(=O)c3ccc(C)cc3)n2)cc1` [C5], at recombinant human GALK1 [1], the pIC50 was 4.95 and the “MR (maximal % inhibition)” value was determined as 75.9%. Also, the Solubility in data set [2] is under 1.0 Ug/ml. The Permeability in data set [3] was found to be 30.1 ×10⁻⁶ cm/s. For the same compound, in data set [4], the “Microsomal T1/2” value is listed as 6.3 m.

Turning to `O=C1CCCC2=C1C(c1[nH]ncc1Cl)N=C(Nc1nc3ccccc3o1)N2` (stereo not shown) [NCGC00238624], the negative logarithm of the IC50 (pIC50) at recombinant human GALK1 [5] (GALK1) was 5.33. Besides, the Mode of inhibition entry on recombinant human GALK1 [5] (with respect to ATP and galactose substrate) is “competitive with respect to ATP and uncompetitive to galactose substrate”.

On to `O=C(Nc1nc(-c2ccccc2)cs1)c1ccncc1NS(=O)(=O)c1ccc(N2CCCC2=O)cc1` [C10], for which, at recombinant human GALK1 [1], the pIC50 was 4.35 and the “MR (maximal % inhibition)” value stood at 62.5%. In data set [2], this compound came in with a Solubility of 57.0 Ug/ml. The same compound had a Permeability in data set [3] of 313.5 ×10⁻⁶ cm/s. Further, the “Microsomal T1/2” value in data set [4] was 1.6 m.

Consider `Cc1ccccc1S(=O)(=O)Nc1cnccc1C(=O)Nc1nc(-c2ccccc2)cs1` [C7], for which, on recombinant human GALK1 [1], the pIC50 was 4.95 and the “MR (maximal % inhibition)” value is given as 90.3%. The same compound gave a Solubility in data set [2] of 50.0 Ug/ml. In addition, in data set [3], the Permeability came to 1064.7 ×10⁻⁶ cm/s.

As for `O=C(Nc1nc(-c2ccccc2)cs1)c1ccncc1NS(=O)(=O)c1ccc(-c2ccccc2)cc1` [C9], at recombinant human GALK1 [1], the pIC50 was 4.75 and the “MR (maximal % inhibition)” value came to 88.5%. The same compound came in with a Solubility in data set [2] of under 1.0 Ug/ml. The Permeability in data set [3] was under 1.0 ×10⁻⁶ cm/s. The “Microsomal T1/2” value in data set [4] amounted to 2.0 m.

For the compound `Cc1ccc(S(=O)(=O)Nc2cc(Cl)c(Cl)cc2C(=O)Nc2nc(-c3ccccc3)cs2)cc1` [C4], at recombinant human GALK1 [1], the pIC50 was 4.65 and the “MR (maximal % inhibition)” value was 89.3%. In addition, in data set [2], the Solubility is on record as under 1.0 Ug/ml. In data set [3], this compound gave a Permeability of under 5.0 ×10⁻⁶ cm/s. In addition, the “Microsomal T1/2” value in data set [4] is 13.0 m.

Take `Cc1ccc(S(=O)(=O)Nc2cc(C(F)(F)F)ccc2C(=O)Nc2nc(-c3ccccc3)cs2)cc1` [C3]: at recombinant human GALK1 [1], the pIC50 was 4.80 and the “MR (maximal % inhibition)” value stood at 92.9%. The compound further registered a Solubility in data set [2] of under 1.0 Ug/ml. The same compound registered a Permeability in data set [3] of 82.2 ×10⁻⁶ cm/s. Also, the “Microsomal T1/2” value in data set [4] was 15.0 m.

For the compound `Cc1ccc(S(=O)(=O)Nc2cnccc2C(=O)Nc2nc(-c3ccccc3)cs2)cc1` [C2], at recombinant human GALK1 [1], the pIC50 was 4.85 and the “MR (maximal % inhibition)” value is reported as 83.5%. The compound further came in with a Solubility in data set [2] of 9.4 Ug/ml. Further, the Permeability in data set [3] amounted to 724.3 ×10⁻⁶ cm/s. The “Microsomal T1/2” value in data set [4] came out at 17.0 m.

For the compound `COc1ccc(S(=O)(=O)Nc2cnccc2C(=O)Nc2nc(-c3ccccc3)cs2)cc1` [C8], on recombinant human GALK1 [1], the pIC50 was 4.80 and the “MR (maximal % inhibition)” value stood at 84.5%. The compound also displayed a Solubility in data set [2] of 54.1 Ug/ml. In data set [3], the Permeability was determined as 674.5 ×10⁻⁶ cm/s. The “Microsomal T1/2” value in data set [4] is on record as 1.6 m.
